Measurements taken from ChEMBL document CHEMBL1121658, “Novel immunosuppressive agents. Potent immunological activity of some bensothiopyrano [4,3-c]pyrazol-3-ones” (J Med Chem, 1981).

How the values were obtained:
Mus musculus [1] = assay: Immunological activity in mice as the percentage of suppression of the cellular response to EI4 tumor cells at 10 mg/kg; assay type: functional
Outline: (§1)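 Balb/c mice, groups of 10, immunized ip on day 0 with 10^7 EL4 ascites tumor cells. Dosed orally 10 mg/kg once daily days 0-9, in water with a little NaOH (circa pH 8.5); saline controls. On day 10, spleen cells (1.5×10^7 viable) incubated with 51Cr-labeled EL4 cells (0.5×10^6) for 3 h at 37 °C in 10% CO2. Lysis corrected for spontaneous release; reported as % inhibition of control lysis.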

Mus musculus [2] = assay: Compound was evaluated for immunological activity in mice as the percentage of suppression of the humoral response to EI4 tumor cells at 10 mg/kg, po; assay type: functional
Outline: (§2)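 Balb/c mice, groups of 10, immunized ip on day 0 with 10^7 EL4 cells. Dosed orally 10 mg/kg once daily days 0-9, in water with a little NaOH (pH ~8.5); saline controls. Titer taken as the dilution giving 50% maximal lysis; reported as % inhibition of control titer.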

[3] = Acid dissociation constant was determined; assay type: ADME
Outline: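 pKa by potentiometric titration in 2:1 dioxane-H2O (v/v) against 0.5 N NaOH; apparent pKa read as the pH at half-neutralization.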

Mus musculus [4] = species: Mus musculus; assay: Compound was evaluated for the dose required to inhibit the cellular response to 50% (immune activity); assay type: functional
Outline: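 Cellular response to EL4 in Balb/c mice measured by spleen-cell lysis of 51Cr-labeled EL4 cells (3 h, 37 °C). Mice were given oral daily doses from day 0 to day 9 at several levels, tested up to 300 mg/kg. ED50 was obtained by linear interpolation between the doses giving above and below 50% inhibition.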

Mus musculus [5] = species: Mus musculus; assay: Compound was evaluated for the dose required to inhibit the humoral response to 50% (immune activity); assay type: functional
Outline: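 Humoral response to EL4 in Balb/c mice measured as complement-dependent lysis titer of 51Cr-labeled EL4 cells by day-10 sera. Mice were given oral daily doses from day 0 to day 9 at several levels. ED50 was obtained by linear interpolation between the doses bracketing 50% inhibition of the control titer.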

Mus musculus [6] = assay: Compound was evaluated for immunological activity in mice as the percentage of suppression of the humoral response to EI4 tumor cells at 10 mg/kg, po; Data unreliable; assay type: functional, organism-based; set-up: dose 10 mg/kg; outline: as §2
Mus musculus [7] = assay: Compound was evaluated for immunological activity in mice as the percentage of suppression of the cellular response to EI4 tumor cells at 10 mg/kg, po; assay type: functional; outline: as §1

pKa [3] | SMILES | Suppression (Mus musculus [1]) | Suppression (Mus musculus [2]) | ED50 (Mus musculus [4]) | ED50 (Mus musculus [5]) | Suppression (Mus musculus [6]) | Suppression (Mus musculus [7])
 | [O-][S+]1Cc2c(nn(-c3ccc(Cl)cc3)c2O)-c2ccccc21 (centres undefined) | >90% | >90% |  |  |  | 
 | Oc1c2c(nn1-c1ccccn1)-c1ccccc1SC2 | 2% | -19% |  |  |  | 
7.48 | Oc1c2c(nn1-c1ccccc1)-c1ccccc1SC2 | 1% |  | 130 mg/kg | 70 mg/kg | Data unreliable | 
 | O=P1(N(CCCl)CCCl)NCCCO1 (centres undefined) [CYCLOPHOSPHAMIDE ANHYDROUS] | 52% | >90% |  |  |  | 
7.56 | Oc1c2c(nn1-c1ccc(Cl)cc1)-c1ccccc1SC2 | >90% | >90% | 2 mg/kg | 0.5 mg/kg |  | 
 | Sc1ncnc2nc[nH]c12 [MERCAPTOPURINE ANHYDROUS] | 63% | 52% |  |  |  | 
7.76 | COc1ccc(-n2nc3c(c2O)CSc2ccccc2-3)cc1 | -11% | -6% | 240 mg/kg | 150 mg/kg |  | 
 | Oc1c2c(nn1-c1cc(Cl)cc(Cl)c1)-c1ccccc1SC2 | 19% | 73% | 31 mg/kg | 8 mg/kg |  | 
7.74 | Oc1c2c(nn1-c1ccccc1Cl)-c1ccccc1SC2 | 8% | 45% |  |  |  | 
7.64 | Cc1ccc(-n2nc3c(c2O)CSc2ccccc2-3)cc1 | 19% | 46% |  |  |  | 
 | Oc1[nH]nc2c1CSc1ccccc1-2 | 1% |  |  |  | Data unreliable | 
 | Oc1c2c(nn1-c1cccc(Cl)c1)-c1ccccc1SC2 |  | 67% | 45 mg/kg | 9 mg/kg |  | 16%
 | Cn1nc2c(c1O)CSc1ccccc1-2 | 14% | -3% |  |  |  | 
 | Oc1c2c(nn1-c1ccc(Cl)cc1Cl)-c1ccccc1SC2 | -4% | 20% |  |  |  | 
 | CS(=O)(=O)c1ccc(-n2nc3c(c2O)CSc2ccccc2-3)cc1 | 1% | 28% | > 300 mg/kg | 170 mg/kg |  | 
 | Cn1cnc([N+](=O)[O-])c1Sc1ncnc2[nH]cnc12 [AZATHIOPRINE] | -3% | 6% |  |  |  | 
7.13 | Oc1c2c(nn1-c1ccc(Br)cc1)-c1ccccc1SC2 | 84% | >90% | 3.3 mg/kg | 2 mg/kg |  | 
7.28 | Oc1c2c(nn1-c1cccc(Cl)c1Cl)-c1ccccc1SC2 | 5% | 51% |  |  |  | 
 | Oc1c2c(nn1CC(F)(F)F)-c1ccccc1SC2 | -2% | 17% |  |  |  | 
 | Oc1c2c(nn1-c1ccc(C(F)(F)F)cc1)-c1ccccc1SC2 | 71% | >90% | 6.5 mg/kg | 6 mg/kg |  | 
 | Oc1c2c(nn1-c1ccc(Cl)c(Cl)c1)-c1ccccc1SC2 | 62% | 87% | 3 mg/kg | 1 mg/kg |  | 
 | Oc1c2c(nn1-c1ccc(F)cc1)-c1ccccc1SC2 | 86% | >90% | 5.5 mg/kg | 3.3 mg/kg |  | 
 | Oc1c2c(nn1Cc1ccccc1)-c1ccccc1SC2 | -3% | 0% |  |  |  | 
 | Oc1c2c(nn1-c1c(Cl)cccc1Cl)-c1ccccc1SC2 | 1% | 4% |  |  |  | 
 | O=[N+]([O-])c1ccc(-n2nc3c(c2O)CSc2ccccc2-3)cc1 | 27% |  |  |  | Data unreliable | 
 | O=c1c2csc3ccccc3c-2nn1-c1ccc(Cl)cc1 | 63% | >90% |  |  |  | 
